NF-kB expr up – compounds increasing NF-kB expression in human neuronal cells; NF-kB reporter expression; active compounds read high; fold change at 12.5 µM; actives 1.6% (n = 190,000); in the data active = fold change above about 3.3
STAT3 blocker – inhibitors of IL-6 induced STAT3 signaling; U3A cells, IL-6 STAT3-luciferase reporter, luminescence; host cell line lacks STAT1; inhibition, % at 5.5 µM; actives 0.89% (n = 190,000); AID 862;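 active = inhibition above the mean inhibition across all screened compounds plus 3 SD, cut at about 44% in these data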
APP 5'UTR act – activates APP 5'UTR luciferase reporter; SH-SY5Y APP 5'UTR luciferase reporter, luminescence; zero percent = DMSO vehicle wells; activation, % at 2 µM; actives 1% (n = 190,000); AID 1276;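 active = activation above a set limit, based on mean plus 3 SD of controls, cut at about 140% in these data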
STAT1 inh – reduces IFN-gamma driven STAT1 reporter signal | NIH 3T3 STAT1-luciferase reporter, luminescence | inhibition, % at 5.5 µM | actives 0.35% (n = 200,000) | AID 920;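 active = inhibition above a set limit, the mean inhibition across all tested compounds plus 3 SD, cut at about 34% in these data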
STAT1 activator – STAT1 signaling activation. NIH 3T3 STAT1-luciferase reporter, IFN-gamma, luminescence; 100% = IFN-gamma alone, no compound. activation (% of control), % at 5.5 µM. actives 2.6% (n = 200,000). AID 932;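 active = activation above the screen-wide mean activation plus 3 SD, cut at about 130% in these data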
STAT3 act – increases IL-6 driven STAT3 reporter signal. U3A cells, IL-6 STAT3-luciferase reporter, luminescence; 100% = signal with IL-6 EC80 alone. activation (% of control), % at 5.6 µM. actives 0.91% (n = 190,000);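 active = activation above the screen-wide mean of compound activation plus 3 SD, cut at about 130% in these data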
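Test system: Human STAT1-deficient U3A cells with stable STAT3-luciferase reporter | Also added: Interleukin-6, 33 ng/mL | Timing: Compound pre-incubation 1 h before IL-6, then 6 h stimulation at 37 °C | Technique: Luciferase reporter luminescence | Read-out: Percent of IL-6-only median luminescence | Benchmarks: IL-6-only wells as 100% reference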
Large screens that a line does not name were inactive. Shown are actives, neighbours in structure and some others; about 4.9% of the full set was active somewhere.

CCN(CC)C(=O)Oc1ccc2c(=O)c(-c3ccccc3)coc2c1	NF-kB expr up 4.6
Cc1cccc(OCCN2C(=O)C(=O)c3cc(C)ccc32)c1	NF-kB expr up 3.8
O=C(Nc1ccncc1)c1cccc(F)c1	none
CCCSc1nn2c(=O)c3ccccc3nc2s1	none
COC(=O)c1c(-c2ccncc2)csc1NC(=O)c1ccoc1C	STAT1 activator 136
COc1ccc(/C=N/N=C(\N)c2nonc2N)cc1OC	STAT1 activator 141
S=c1nc(-c2ccccc2)oc2c1CCCC2	NF-kB expr up 4, STAT1 activator 132
COc1nc(-c2ccccc2)ccc1-c1noc(-c2ccco2)n1	NF-kB expr up 3.7, STAT1 activator 145
CCc1nn2cc(C(=O)c3cc(Cl)ccc3O)cnc2c1-c1ccc(F)cc1	none
CC(=O)c1sc(NC(=O)c2ccccc2F)nc1C	NF-kB expr up 3.5
COc1ccc(C(=O)NNC(=O)c2ccccn2)cc1	STAT3 blocker 99.1, STAT1 inh 91.8
COc1ccc(-c2csc(N(C)C(=O)c3cccs3)n2)cc1	STAT1 activator 131
CCC(C)NS(=O)(=O)c1ccc(S(=O)(=O)N(CCc2ccc(OC)c(OC)c2)Cc2cccs2)cc1 (configuration not stated)	none
O=C(NCCc1c[nH]c2ccccc12)C(=O)NCC1OCCCN1S(=O)(=O)c1cccs1 (configuration not stated)	none
CNC(=S)N1N=C(c2ccc(C)cc2)CC1c1ccc(Br)cc1 (configuration not stated)	NF-kB expr up 3.4
O=C(O)c1cccc(N/N=C/c2ccc(F)c(F)c2)c1	none
COc1ccc2sc3ccccc3c(=O)c2c1	STAT1 activator 132
O=C(Oc1ccccc1)c1cc2ccccc2o1	none
COC(/C=C/Nc1ccc(Br)cc1)=C(C#N)C#N	none
CCOc1ccc(Br)cc1S(=O)(=O)Nc1cccc(S(=O)(=O)N(C)C)c1	none
O=C(N/N=C/c1cccc(F)c1)c1csc2c1CCCC2	NF-kB expr up 5.5, STAT1 activator 142
CCNC(=O)COC(=O)c1sccc1C	none
c1ccc(CSCc2cn3ccsc3n2)cc1	NF-kB expr up 8.9, STAT1 activator 132
Cc1cc(OCc2nc(-c3cccnc3)no2)c(C)cc1Br	none (no result: APP 5'UTR act)
CCOC(=O)c1sc(NC(=O)c2ccc(Cl)s2)cc1C	STAT1 activator 132.1
COc1cc(-n2nnnc2SC)c(OC)cc1Cl	NF-kB expr up 3.6
Cn1cc(/C=N\NC(=O)c2cccs2)c2ccccc21	STAT1 activator 128.8
COc1cccc(C(=O)Nc2nc(C)cs2)c1	NF-kB expr up 3.7, APP 5'UTR act 164, STAT1 activator 148
Fc1ccc(COc2cccc3cccnc23)cc1	STAT1 activator 129
CC(C)NC(=S)N/N=C/c1ccc2c(c1)OCCO2	none
CC(C)CCN(C(=O)COc1ccc(C#N)cc1)c1c(N)n(Cc2ccccc2)c(=O)[nH]c1=O	none (no result: NF-kB expr up)
Cc1nc2ccccc2n(CC(=O)Nc2cc(Cl)cc(Cl)c2)c1=O	none
Cc1ccccc1C(=O)N/N=C/c1ccsc1C	STAT1 activator 132.7
COc1ccc(C2(CNC(=O)c3ccccc3[N+](=O)[O-])CCOCC2)cc1	none
CCC(CC)NC(=O)Nc1cccc(C)c1C	none
Cc1cc(Nc2ccc(F)cc2F)n2nc(C)nc2n1	none
O=C(O)c1cccc(N/N=C/C2=C(Cl)c3cc(Cl)ccc3SC2)c1	NF-kB expr up 5.2, APP 5'UTR act 195
COC(=O)c1ccc(Sc2nnnn2-c2ccccc2)c([N+](=O)[O-])c1	NF-kB expr up 3.96
Cn1c(O)c(C(C#N)=C2N=c3ccccc3=N2)c2ccccc21	STAT3 act 134.7
Clc1ccc(SCc2cn3ccsc3n2)cc1	STAT1 activator 134
O=C(NCCc1c[nH]c2ccccc12)[C@@H]1C[C@H]1[C@@H](NP(=O)(c1ccccc1)c1ccccc1)c1ccccc1	none
Clc1cccc(N2CCN(Cc3nnc(-c4ccccc4)o3)CC2)c1	none
O=C(NCCC1=CCCCC1)NC1CCCCC1	NF-kB expr up 4.5, STAT1 activator 144
Cc1cccc(NC(=O)c2ccc3ccccc3n2)c1C	NF-kB expr up 9.1, APP 5'UTR act 211, STAT1 activator 134, STAT3 act 142
CCC(C)NC(=O)CCc1nc2ccccc2n1-c1ccccc1 (configuration not stated)	none
COc1ccccc1OCC(=O)NNC(=O)c1c(-c2ccccc2Cl)noc1C	none
CC(=O)Nc1ccccc1OCC(=O)c1ccc2c(c1)OCO2	STAT1 activator 135
Cc1ccc2c(Cl)c(C(=O)NCC3CCCO3)sc2c1 (configuration not stated)	NF-kB expr up 3.9, STAT1 activator 132
CCO[C@H]1OC(C(=O)N2CCN(Cc3ccc4c(c3)OCO4)CC2)=C[C@@H](C2CC2)[C@@H]1CCCO	none (no result: STAT3 blocker, STAT3 act)
O=C(CNC1CCCCCC1)c1cccs1	none
CCC(=O)c1ccc(OCCn2cnc3ccccc32)cc1	none
Cc1cc(C(F)(F)F)n2nc(-c3cnn(C)c3C(F)(F)F)c(Br)c2n1	none
CCn1nc2cc(C(=O)NCCc3cccs3)ccc2c1OC	NF-kB expr up 4, STAT1 activator 133
O=C1CN(c2nc(-c3cccnc3)nc3sc4c(c23)CCCC4)CCN1	none
CC1=C(C(=O)OC(C)C)C(c2cncc(-c3ccc(F)cc3)c2)C(C#N)=C(N)O1 (configuration not stated)	none
CC(=O)N1CCN(c2ncnc3sc(-c4ccccc4)cc23)CC1	none
Cc1ccccc1Cn1nc(C)c(NC(=O)/C=C/c2cnn(C)c2)c1C	none
Cc1ccc(C(=O)c2cc([N+](=O)[O-])ccc2N2CCOCC2)c(C)c1	NF-kB expr up 5.4
Fc1ccc(-c2nnc(CSc3nnc4ccccn34)o2)cc1	none
COC(=O)c1sccc1N/N=C/c1cccc(Oc2ccccc2)c1	APP 5'UTR act 176, STAT1 activator 138
O=C(/C=C\c1ccccc1OC(=O)c1ccccc1F)c1cc2ccccc2o1	NF-kB expr up 4.3
O=C(CN1CCCC(O)C1)N1c2ccccc2Sc2ccc(C(F)(F)F)cc21 (configuration not stated)	none
CC(=O)Oc1c(C)cc(Cl)cc1C(=O)Nc1ccc([N+](=O)[O-])cc1Cl	STAT3 blocker 45.7
CCCC(=O)Nc1ccc(NC(=O)c2ccccn2)cn1	STAT1 activator 140.6
COc1cc(SC)ccc1C(=O)OCC(=O)NC1CC1	none
Oc1c(Cl)cc(Cl)cc1CNc1ccc(Br)cn1	none
COC(=O)c1ccc(/C=N/Nc2nc3ccccc3[nH]2)cc1	STAT1 activator 138
CC(=O)c1cccc(NC(=O)c2ccc(C(=O)Nc3cccc(C(C)=O)c3)nc2)c1	none
CC(C)(C)OC(=O)C(Cc1ccc(OC(C)(C)C)cc1)NC(=O)CNC(=O)OCc1ccccc1 (configuration not stated)	none
COCCNc1c(-c2cc3ccc(C)c(C)c3[nH]c2=O)nc2ccccn12	STAT1 activator 130
O=C(NCCc1ccccc1)c1ccncc1	STAT1 activator 130

Assay outcomes from PubChem BioAssay.
